We go through eight compounds from ChEMBL document CHEMBL2057113, “Modern phenotypic drug discovery is a viable, neoclassic pharma strategy” (J Med Chem, 2012).

Where a name gives a salt, the structure may show the parent alone. Active and inactive are the calls of the source. No cut-off for these calls is given here.

The nature of data set [1]: Inhibition of endothelial cord area formation in endothelial precursor cells by CD31 cord area detection based phenotypic drug discovery based assay. Format: functional. A digest of the protocol:
(§1)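 384-well coculture of endothelial colony-forming cells (ECFC) with adipose-derived stromal cells (ADSC) at 37 °C, 5% CO2. Screening at 2 μM single point on CD31-positive cord area; actives retested in 10-point dose response, with CD31 cord area as cord formation read-out and total nuclei count as cytotoxicity read-out.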

Data set [2] in a line: Toxicity in endothelial precursor cells co-cultured with stromal precursor ADSC cells by total nuclei count detection based phenotypic drug discovery based assay. A digest of the protocol: as §1
The nature of data set [3]: Inhibition of cell migration in endothelial precursor cells by Oris cell migration kit based phenotypic drug discovery based assay. Type of data set: functional.
Data set [4] can be described thus: Toxicity in human HeLa cells assessed as cell cycle arrest at G2M phase by flow cytometry based phenotypic drug discovery based assay.
Data set [5] has as its system U-87 MG. Kind of data set: In-vivo inhibition of angiogenesis in human U87MG cells xenografted in athymic nude Harlan mouse at 30 mg/kg, sc dosed twice daily for 3 days measured 3 days post dose by fluorescence microscopy. Format: functional, organism-based. Particulars: U-87MG ATCC. The arrangement: dose 30 mg/kg. A digest of the protocol: (§2)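 U87MG glioblastoma cells mixed 1:1 with Matrigel, 5.0 × 10^6 cells injected subcutaneously into right rear flank of female athymic nude mice; grown to mean 250 mm3, randomized by tumor volume and body weight (10/group). Dosing twice daily for 3 days: sc in 100% peanut oil, or oral gavage in 10% acacia. Tumors excised, zinc-Tris fixed, paraffin sectioned at 4 μm.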
Background: In xenograft studies the graft and the host belong to different species.

The target of data set [6] is Gamma-secretase (Homo sapiens) (UniProt Q96BI3+Q9NZ42+Q8WW43+P49768+Q92542+P49810). Kind of data set: Inhibition of human gamma secretase-expressed in HEK293 co-expressing human Notch-1 cells assessed as effect on enzyme-mediated Notch-1 processing up to 5 uM. Type of data set: cell-based. A digest of the protocol:
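HEK293 cells expressing a human Notch-1 construct lacking the extracellular ligand-binding domain (analogous to constitutively active mouse NotchΔE); γ-secretase cleavage detected with a mouse monoclonal antibody to the γ-secretase neoepitope of human Notch-1; tested up to 5 μM.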

Data set [7] deals with U-87 MG. Kind of data set: In-vivo inhibition of angiogenesis in human U87MG cells xenografted in athymic nude Harlan mouse at 10 mg/kg oral gavage dosed twice daily for 3 days measured 3 days post dose by fluorescence microscopy. Type of data set: functional, organism-based. The arrangement: dose 10 mg/kg. Particulars: U-87MG ATCC. A digest of the protocol:
as §2

For data set [8], the target named is Beta-secretase 1 (Homo sapiens, UniProt P56817). Kind of data set: Inhibition of human BACE1 using BACE1-IgG construct by labeled substrate hydrolysis detection assay. A digest of the protocol:
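Soluble human BACE activity: purified BACE-IgG ectodomain construct hydrolyzing a labeled peptide substrate.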

Data set [9] addresses Gamma-secretase. Kind of data set: Inhibition of human gamma secretase expressed in HEK293 cells coexpressing human APP by soluble beta-APP detection based ELISA. Format: cell-based. A digest of the protocol: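 HEK293 cells expressing recombinant human APP; soluble APPsβ production measured by ELISA with a mouse monoclonal antibody to the β-secretase neoepitope of hAPP.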
In general terms: An ELISA detects its analyte on a solid surface through an enzyme-linked reagent.

The test system of data set [10] is HEK293. Kind of data set: Inhibition of ACC expressed in HEK293 cells assessed as effect on incorporation of [14C]acetate into triacylglycerol. Format: cell-based. As to conditions: Homo sapiens. A digest of the protocol: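 HEK293 cells moved from growth medium (DMEM, 10% FBS) into Opti-MEM containing compound in 0.2% DMSO for 1 h, then labeled with 30 μM [14C]acetate for 4 h. Cells washed, dissolved in Triton X-100 (0.175%) with basic ethanol/isopropanol at room temperature; labeled triacylglycerol extracted into heptane and counted by liquid scintillation.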

Chain of Beta-secretase 1 (P56817 whole entry, the tested form may be a part): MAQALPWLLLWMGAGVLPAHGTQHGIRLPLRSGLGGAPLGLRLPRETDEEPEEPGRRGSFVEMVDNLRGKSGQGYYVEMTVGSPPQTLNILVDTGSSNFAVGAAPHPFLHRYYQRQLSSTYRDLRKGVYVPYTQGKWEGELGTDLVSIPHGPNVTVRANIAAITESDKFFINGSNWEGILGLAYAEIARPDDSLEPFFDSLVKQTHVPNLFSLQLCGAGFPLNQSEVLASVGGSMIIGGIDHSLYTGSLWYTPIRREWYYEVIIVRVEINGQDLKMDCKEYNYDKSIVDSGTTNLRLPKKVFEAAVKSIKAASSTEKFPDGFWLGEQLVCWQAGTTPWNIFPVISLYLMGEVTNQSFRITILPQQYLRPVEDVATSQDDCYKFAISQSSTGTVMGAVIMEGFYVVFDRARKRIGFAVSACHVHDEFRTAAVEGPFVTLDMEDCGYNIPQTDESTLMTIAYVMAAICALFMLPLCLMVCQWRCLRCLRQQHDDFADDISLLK

`Cc1ccc(OCC(=O)N[C@H]2c3cc(NC(=O)[C@@H](C)Oc4ccc(C#N)cc4C)ccc3C[C@@H]2O)cc1` (mixture of isomers): the EC50 in [1] was 0.021 µM; in data set [2], over 10 µM; in data set [4], over 10 µM. In data set [3], the IC50 is over 40 µM. Moreover, the inhibition result in data set [5] is “Active”. For the same compound, the inhibition entry in data set [6] is “inactive”.
Regarding `CCN(CC)CCNC(=O)c1c(C)[nH]c(/C=C2\C(=O)Nc3ccc(F)cc32)c1C` [SUNITINIB], the IC50 in data set [1] is 0.0096 µM; in data set [3], 13.6 µM. The concentration for a half-maximal effect (EC50) in data set [2] and in data set [4] was over 10 µM each time. Further, in [7], the inhibition entry is “Active”.
`Cc1ccc(OCC(=O)N[C@H]2c3cc(NC(=O)COc4ccc(C#N)cc4C)ccc3C[C@@H]2O)cc1`: the half-maximal inhibitory concentration (IC50) is 0.022 µM in data set [1], over 10 µM in data set [2], 0.142 µM in data set [8] and over 5 µM in data set [9]. In [6], the inhibition result is “inactive”.
Consider `CCNC(=O)Nc1sc2ccccc2c1C(=O)N1CCC2(CC1)CC(=O)c1cc(-c3nccs3)ccc1O2`, for which the results for the EC50 in data set [1], in data set [2] and in [4] were 0.041 µM, over 10 µM and over 10 µM, respectively. Moreover, the midpoint of inhibition in data set [3], the IC50, lay at 13 µM. Besides, the inhibition entry in [10] is “Active”.
Regarding `Cc1ccc(OCC(=O)N[C@@H]2c3cc(NC(=O)COc4ccc(C#N)cc4C)ccc3C[C@@H]2O)cc1`, the IC50 in [1] was 9.1 µM; in [2], over 10 µM; in [8] it was 45.6 µM; in data set [9], over 5 µM. For the same compound, in data set [6], the inhibition entry was “inactive”.
The like results for `Cc1ccc(OCC(=O)N[C@@H]2c3cc(NC(=O)COc4ccc(C#N)cc4C)ccc3C[C@H]2O)cc1` were, in that order, 2.5 µM, over 10 µM, 13.6 µM, over 5 µM and “inactive”.
In the case of `Cc1ccc(OCC(=O)N[C@H]2c3cc(NC(=O)COc4ccc(C#N)cc4C)ccc3C[C@H]2O)cc1`, the concentration for half-maximal inhibition (IC50) in data set [1] is 1.45 µM; in data set [2], over 10 µM; in [8] it was 4 µM; in data set [9], over 5 µM. For the same compound, the inhibition entry in data set [6] is “inactive”.
For `CNC(=O)c1cc(Oc2ccc(NC(=O)Nc3ccc(Cl)c(C(F)(F)F)c3)cc2)ccn1` [SORAFENIB TOSYLATE], the IC50 in data set [1] is 0.00421 µM; in data set [3] it was 16.7 µM. Also, the EC50 in data set [2] is 5.46 µM; in data set [4], over 10 µM.

By EC50 is commonly meant the midpoint of the concentration-response curve. What is called IC50 is the concentration at which inhibition is half-maximal. A high value points to weaker potency.
